Data reported in ChEMBL document CHEMBL1806370, “Development of novel naphthalimide derivatives and their evaluation as potential melanoma therapeutics” (Eur J Med Chem, 2011).

Legend:
UACC-903 [1] = assay: Cytotoxicity against human UACC-903 cells assessed as decrease in cell viability after 24 hrs by MTS assay; format: functional, cell-based
Outline: (§1)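 Cells in DMEM with 10% FBS at 37 °C and 5% CO2 were plated at 5×10^3 per well and grown 24 h. They were then exposed 24 or 72 h to 0.5, 1, 5, 10, 25 and 50 µM, with final DMSO 0.5% and DMSO controls. MTS/PMS was added for 4 h at 37 °C. A492 was read with the medium blank subtracted and expressed as % of control. IC50 was taken from three independent experiments (mean ± S.E.).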

A375-S2 [2] = assay: Cytotoxicity against human A375-S2 cells assessed as decrease in cell viability after 24 hrs by MTS assay; format: functional, cell-based; outline: as §1
1205Lu [3] = assay: Cytotoxicity against human 1205 Lu cells assessed as decrease in cell viability after 24 hrs by MTS assay; format: functional, cell-based; outline: as §1
UACC-903 [4] = assay: Cytotoxicity against human UACC-903 cells assessed as decrease in cell viability after 72 hrs by MTS assay; format: functional, cell-based; outline: as §1
A375-S2 [5] = assay: Cytotoxicity against human A375-S2 cells assessed as decrease in cell viability after 72 hrs by MTS assay; format: functional, cell-based; outline: as §1
1205Lu [6] = assay: Cytotoxicity against human 1205 Lu cells assessed as decrease in cell viability after 72 hrs by MTS assay; format: functional, cell-based; outline: as §1
UACC-903 [7] = assay: Cytotoxicity against human UACC-903 cells after 24 hrs by MTS assay; format: functional, cell-based; settings: UACC-903, 24 h; outline: as §1
[8] = Cytotoxicity against human A375-S2 cells after 24 hrs by MTS assay; format: functional, cell-based; settings: A375-S2, 24 h; outline: as §1
[9] = Cytotoxicity against human SK-MEL-37 cells after 24 hrs by MTS assay; format: functional, cell-based; outline: as §1
[10] = Cytotoxicity against human 1205 Lu cells after 24 hrs by MTS assay; format: functional, cell-based; outline: as §1
UACC-903 [11] = assay: Cytotoxicity against human UACC-903 cells after 72 hrs by MTS assay; format: functional, cell-based; settings: UACC-903, 72 h; outline: as §1
[12] = Cytotoxicity against human A375-S2 cells after 72 hrs by MTS assay; format: functional, cell-based; settings: A375-S2, 72 h; outline: as §1
[13] = Cytotoxicity against human SK-MEL-37 cells after 72 hrs by MTS assay; format: functional, cell-based; outline: as §1
[14] = Cytotoxicity against human 1205 Lu cells after 72 hrs by MTS assay; format: functional, cell-based; outline: as §1
UACC-903 [15] = assay: Induction of apoptosis in human UACC-903 cells assessed as early apoptotic cells at 1 uM after 24 hrs using annexin-V-PE/7-AAD double staining by flow cytometry; format: functional
Outline: (§2)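 UACC 903 cells were exposed 24 h at 37 °C to 1, 5 or 25 µM, with DMSO as control. Cells were harvested, washed twice in cold PBS and resuspended at 1×10^6 cells/mL in binding buffer. They were stained with 7-AAD plus PE Annexin V for 20 min at room temperature in the dark and run by flow cytometry within 1 h. Gating: double-negative live, 7-AAD+ dead, Annexin V+/7-AAD− early apoptotic. Three separate experiments.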

UACC-903 [16] = assay: Induction of apoptosis in human UACC-903 cells assessed as late apoptotic cells at 1 uM after 24 hrs using annexin-V-PE/7-AAD double staining by flow cytometry; format: functional; outline: as §2
UACC-903 [17] = assay: Induction of apoptosis in human UACC-903 cells assessed as non-viable cells at 1 uM after 24 hrs using annexin-V-PE/7-AAD double staining by flow cytometry; format: functional; outline: as §2
UACC-903 [18] = assay: Induction of apoptosis in human UACC-903 cells assessed as viable cells at 1 uM after 24 hrs using annexin-V-PE/7-AAD double staining by flow cytometry; format: functional; settings: UACC-903, 24 h, read-out: Activity; outline: as §2
UACC-903 [19] = assay: Induction of apoptosis in human UACC-903 cells assessed as early apoptotic cells at 5 uM after 24 hrs using annexin-V-PE/7-AAD double staining by flow cytometry; format: functional; outline: as §2
UACC-903 [20] = assay: Induction of apoptosis in human UACC-903 cells assessed as late apoptotic cells at 5 uM after 24 hrs using annexin-V-PE/7-AAD double staining by flow cytometry; format: functional; outline: as §2
UACC-903 [21] = assay: Induction of apoptosis in human UACC-903 cells assessed as non-viable cells at 5 uM after 24 hrs using annexin-V-PE/7-AAD double staining by flow cytometry; format: functional; outline: as §2
UACC-903 [22] = assay: Induction of apoptosis in human UACC-903 cells assessed as viable cells at 5 uM after 24 hrs using annexin-V-PE/7-AAD double staining by flow cytometry; format: functional; settings: UACC-903, 24 h, read-out: Activity; outline: as §2
UACC-903 [23] = assay: Induction of apoptosis in human UACC-903 cells assessed as early apoptotic cells at 25 uM after 24 hrs using annexin-V-PE/7-AAD double staining by flow cytometry; format: functional; outline: as §2
UACC-903 [24] = assay: Induction of apoptosis in human UACC-903 cells assessed as late apoptotic cells at 25 uM after 24 hrs using annexin-V-PE/7-AAD double staining by flow cytometry; format: functional; outline: as §2
UACC-903 [25] = assay: Induction of apoptosis in human UACC-903 cells assessed as non-viable cells at 25 uM after 24 hrs using annexin-V-PE/7-AAD double staining by flow cytometry; format: functional; outline: as §2
UACC-903 [26] = assay: Induction of apoptosis in human UACC-903 cells assessed as viable cells at 25 uM after 24 hrs using annexin-V-PE/7-AAD double staining by flow cytometry; format: functional; settings: UACC-903, 24 h, read-out: Activity; outline: as §2
UACC-903 [27] = assay: Induction of apoptosis in human UACC-903 cells assessed as increase in apoptotic cells after 24 hrs using annexin-V-PE/7-AAD double staining by flow cytometry; format: functional, cell-based; outline: as §2
Mus musculus [28] = assay: Systemic toxicity in Swiss Webster mouse assessed as mortality at 15 mg/kg, ip administered every day for 28 days; format: organism-based; design: dose 15 mg/kg, route intraperitoneal; settings: in vivo, 672 h
Outline: (§3)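 Swiss Webster mice, n = 4 per group, dosed i.p. once daily for 28 days at 5, 7.5, 10 or 15 mg/kg body weight. Body weight recorded twice per week; deaths noted over the dosing period.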

Mus musculus [29] = assay: Systemic toxicity in Swiss Webster mouse assessed as weight loss at 10 mg/kg, ip administered every day for 28 days; format: organism-based; design: dose 10 mg/kg, route intraperitoneal; settings: in vivo, 672 h; outline: as §3
Mus musculus [30] = assay: Systemic toxicity in Swiss Webster mouse assessed as mortality at 10 mg/kg, ip administered every day for 28 days; format: organism-based; design: dose 10 mg/kg, route intraperitoneal; settings: in vivo, 672 h; outline: as §3
Mus musculus [31] = assay: Systemic toxicity in athymic Harlan Sprague-Dawley nude mouse xenografted with human UACC-903 cells assessed as mortality at 10 mg/kg, ip administered daily for 28 days; format: organism-based; design: dose 10 mg/kg, route intraperitoneal; settings: in vivo, 672 h
UACC-903 [32] = assay: Antitumor activity against human UACC-903 cells xenografted in athymic Harlan Sprague-Dawley nude mouse assessed as reduction in tumor growth at 8.5 to 10 mg/kg, ip administered thrice per week for 24 days measured after 21 days; format: functional; settings: dose mg/kg 8.5-10; route intraperitoneal
Outline: (§4)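 Female athymic nude mice, 4–6 weeks old, received 5×10^6 UACC 903 cells s.c. in DMEM/10% FBS above both rib cages. After six days they were randomized at 5 mice/group, 2 tumors/mouse. Dosing was i.p. Mon/Wed/Fri, with one arm dosed daily; controls got DMSO vehicle. Tumor dimensions (calipers, mm³) and body weight were recorded three times weekly.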

Mus musculus [33] = assay: Systemic toxicity in athymic Harlan Sprague-Dawley nude mouse xenografted with human UACC-903 cells assessed as reduction in body weight at 8.5 to 10 mg/kg, ip administered thrice a week for 24 days; format: organism-based; design: dose 8.5-10 mg/kg, route intraperitoneal; settings: in vivo, 576 h; outline: as §4
SK-MEL-37 (Homo sapiens) [34] = assay: Cytotoxicity against human SK-MEL-37 cells assessed as decrease in cell viability after 24 hrs by MTS assay
SK-MEL-37 (Homo sapiens) [35] = assay: Cytotoxicity against human SK-MEL-37 cells assessed as decrease in cell viability after 72 hrs by MTS assay
Mus musculus [36] = assay: Systemic toxicity in Swiss Webster mouse assessed as reduction in body weight at 10 mg/kg, ip administered daily for 28 days; design: scale not given: the % may be the effect or the level left; settings: in vivo, 672 h
UACC-903 [37] = assay: Antitumor activity against human UACC-903 cells xenografted in athymic Harlan Sprague-Dawley nude mouse assessed as reduction in tumor growth at 9.5 to 10.6 mg/kg, ip administered thrice per week for 24 days measured after 21 days; format: functional; settings: dose mg/kg 9.5-10.6; route intraperitoneal; outline: as §4
Mus musculus [38] = assay: Systemic toxicity in athymic Harlan Sprague-Dawley nude mouse xenografted with human UACC-903 cells assessed as reduction in body weight at 9.5 to 10.6 mg/kg, ip administered thrice a week for 24 days; format: organism-based; design: dose 9.5-10.6 mg/kg, route intraperitoneal; settings: in vivo, 576 h; outline: as §4

| SMILES | Activity (UACC-903 [1]) | Activity (A375-S2 [2]) | Activity (1205Lu [3]) | Activity (UACC-903 [4]) | Activity (A375-S2 [5]) | Activity (1205Lu [6]) | IC50 (UACC-903 [7]) [µM] | IC50 [8] [µM] | IC50 [9] [µM] | IC50 [10] [µM] | IC50 (UACC-903 [11]) [µM] | IC50 [12] [µM] | IC50 [13] [nM] | IC50 [14] [µM] | Activity (UACC-903 [15]) [%] | Activity (UACC-903 [16]) [%] | Activity (UACC-903 [17]) [%] | viability at 1 µM (UACC-903 [18]) [%] | Activity (UACC-903 [19]) [%] | Activity (UACC-903 [20]) [%] | other results |
| --- | --- | --- | --- | --- | --- | --- | --- | --- | --- | --- | --- | --- | --- | --- | --- | --- | --- | --- | --- | --- | --- |
| O=C1c2cccc3cc([N+](=O)[O-])cc(c23)C(=O)N1CCN=C=S | Dose-dependent effect | Dose-dependent effect | Dose-dependent effect | Dose-dependent effect | Dose-dependent effect | Dose-dependent effect | 8.38 | 7.88 | 2.88 | 5.82 | 5.5 | 2.81 | 1730 | 3.91 | 17.9 | 7.83 | 1.39 | 72.9 | 22.2 | 11.9 | Activity (UACC-903 [21]): 1.23%; viability at 5 µM (UACC-903 [22]): 64.7%; Activity (UACC-903 [23]): 79.8%; Activity (UACC-903 [24]): 18.6%; Activity (UACC-903 [25]): 0.19%; viability at 25 µM (UACC-903 [26]): 1.4%; Activity (UACC-903 [27]): Dose-dependent effect; Activity (Mus musculus [28]): Toxic; Activity (Mus musculus [29]): Non-toxic; Activity (Mus musculus [30]): Non-toxic; Activity (Mus musculus [31]): Non-toxic; growth inhibition (GI) (UACC-903 [32]): 60%; Activity (Mus musculus [33]): Non-toxic; Activity (SK-MEL-37 (Homo sapiens) [34]): Dose-dependent effect; Activity (SK-MEL-37 (Homo sapiens) [35]): Dose-dependent effect; Activity (Mus musculus [36]): 10% |
| N=C(N)SCCN1C(=O)c2cccc3cccc(c23)C1=O | Dose-dependent effect | Dose-dependent effect | Dose-dependent effect | Dose-dependent effect | Dose-dependent effect | Dose-dependent effect | 9.87 | 6.7 | 3.7 | 22.4 | 6.85 | 3.78 | 2150 | 18.7 | 9.11 | 1.04 | 0.71 | 89.1 | 17.5 | 2.41 | Activity (UACC-903 [21]): 0.42%; viability at 5 µM (UACC-903 [22]): 79.7%; Activity (UACC-903 [23]): 47.6%; Activity (UACC-903 [24]): 9.64%; Activity (UACC-903 [25]): 0.43%; viability at 25 µM (UACC-903 [26]): 42.4%; Activity (UACC-903 [27]): Dose-dependent effect; Activity (Mus musculus [28]): Toxic; Activity (Mus musculus [29]): Non-toxic; Activity (Mus musculus [30]): Non-toxic; growth inhibition (GI) (UACC-903 [37]): 20%; Activity (Mus musculus [38]): Non-toxic; Activity (SK-MEL-37 (Homo sapiens) [34]): Dose-dependent effect; Activity (SK-MEL-37 (Homo sapiens) [35]): Dose-dependent effect |
